Published values of several laboratories.
Compare with care: the assays were run in different laboratories.
Target: Fibroblast growth factor receptor 2 (FGFR2, Homo sapiens, UniProt P21802)

SMILES	test	conditions	measurement	result
Cc1nn(C)cc1-c1nc2c(N3CCN(Cc4ccc(Cl)cc4)CC3)c(Cl)cnc2[nH]1	binding, competition with immobilised ligand	1 µM	remaining binding	45%
C#Cc1n[nH]c2c(-c3cn([C@@H](C)c4ccccc4)c(=O)[nH]c3=O)cc(F)cc12	enzyme activity, inhibitor	0.1 µM	inhibition	1.6%
Cn1cc(-c2cccc(N3CCc4c(sc5c4CC(C)(C)C5)C3=O)c2CO)cc(Nc2ccncn2)c1=O	enzyme activity, inhibitor	1 µM	inhibition	14%
Cn1cncc1[C@](O)(COc1ccc(C#N)cc1-c1ccc(OC(F)(F)F)cc1)c1ccc(C#N)cc1	cell-free assay, competition with immobilised ligand	1 µM	remaining binding	86%
C#Cc1n[nH]c2c(-c3cn([C@@H](C)c4ccccn4)c(=O)[nH]c3=O)cc(F)cc12	enzyme activity, inhibitor	0.1 µM	inhibition	4.2%
COc1ncccc1-c1cnn2ccc(N3CCN(C(=O)OC(C)C)CC3)nc12	binding, competition with immobilised ligand	1 µM	remaining binding	82%
Cn1cc(-c2cc(F)cc(N3CCn4c(cc5c4CCCC5)C3=O)c2CO)cc(Nc2ccc(N3CCN(C4COC4)CC3)cn2)c1=O	enzyme activity, inhibitor	0.1 µM	inhibition	15%
CC(C)(C)c1cc(C=C(C#N)C#N)cc(Br)c1O	enzyme activity, inhibitor	0.5 µM	remaining activity	96.4%
COCc1c(-c2cc3cc(C)cc(OC)c3s2)c2c(N)ncnn2c1CN1CCNC(=O)C1	cell-free assay, competition with immobilised ligand	1 µM	inhibition	99.8%
Nc1ncc(-c2nc(N3CCOCC3)nc(N3CCOCC3)n2)c(C(F)F)n1	cell-free assay, competition with immobilised ligand	10 µM	remaining binding	90%
N#CC1(c2ccccn2)CCN(Cc2cc(C(=O)O)c(=O)n3ccccc23)CC1	cell-free assay, competition with immobilised ligand	1 µM	remaining binding	100%
O=c1[nH]c2ccccc2n1C1CCN(Cc2ccc(-c3[nH]c4cc5ncnc5cc4nc3-c3ccccc3)cc2)CC1	cell-free assay	0.5 µM	remaining signal	94.2%
